Data published in paper PMC7522377 (International Journal of Pharmaceutics: X, 2020).
Counter-ions that a name gives are not always drawn.

What was measured:
[1] = test system: PPCL-46 cells; assay: Cytotoxicity in 2D culture, Alamar blue assay; assay type: cell-based; conditions: Homo sapiens, 48 h, read-out: IC50 μM (2D PPCL-46 culture), 48 h treatment, mean ± SEM, n = 3
In short: (§1)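 Cells in DMEM (high glucose, 10% FBS, 1% PenStrep) were seeded at 1 × 10³/well and kept at 37 °C, 5% CO2. At 70–75% confluence they were treated for 48 h in triplicate per concentration; GemHCl ran 5–60 μM, diluted from a PBS stock into medium. Viability: 0.05% resazurin added for 4 h, fluorescence read at ex 560/580, em 590/610 nm; percent viable cells calculated; n = 3.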

[2] = test system: PPCL-46 cells; assay: Cytotoxicity and spheroid integrity in 3D spheroid culture, Alamar blue assay; assay type: cell-based, human
[3] = test system: liver and kidney tissues; assay: Acute toxicity: histology; assay type: in vivo, mice; conditions: 30 mg/kg Gem equivalent, single iv bolus, H&E staining
In short: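 Normal healthy mice got one IV bolus of test compound or GemHCl at 30 mg/kg gemcitabine equivalent; controls got none. Liver and kidneys were rinsed in PBS and fixed in 10% neutral buffered formalin for 48 h at room temperature. Tissue was paraffin-embedded, cut at 5 μm, H&E-stained and examined by light microscopy at 20×.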

[4] = test system: MiaPaCa-2 cells; assay: Cytotoxicity in 2D culture, Alamar blue assay; assay type: cell-based; conditions: Homo sapiens, MIA PaCa-2, 48 h, read-out: IC50 μM (2D MiaPaCa-2 culture)
In short: as §1

[5] = test system: VEGF receptor; assay: Immunohistochemical staining of PDX tumor sections; assay type: in vivo, human; conditions: PDX tumor tissue of treated mice
In short: (§2)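 PDX tumours from treated mice were excised, PBS-washed, fixed 24 h in 10% buffered formalin and moved to 70% ethanol. Sections were immunostained for the target protein, dehydrated, coverslipped and scanned as whole slides at 40×. Staining was scored on the IHC scale (0, 1+, etc.).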

[6] = Pharmacokinetic study after single intravenous bolus; assay type: in vivo; conditions: mice, iv bolus 30 mg/kg Gem equivalent, one-compartment model
In short: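 Normal healthy mice were grouped as control, gemcitabine hydrochloride, or test compound. Each received a single intravenous bolus of 30 mg/kg gemcitabine equivalent; controls got 0.9% NaCl saline. Gemcitabine was measured in blood and tissue supernatants by peak area. Recovery was checked against control supernatants spiked with 0.5 μg/mL gemcitabine. Groups were compared by t-test.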

[7] = test system: HER2; assay: Immunohistochemical staining of PDX tumor sections; assay type: in vivo, human; conditions: PDX tumor tissue of treated mice
In short: as §2

[8] = test system: MiaPaCa-2 cells; assay: Cytotoxicity in 3D spheroid culture, Alamar blue assay; assay type: cell-based; conditions: Homo sapiens, MIA PaCa-2, 48 h, read-out: IC50 μM (3D MiaPaCa-2 culture)
In short: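 MiaPaCa-2 cells were seeded at 3.0 × 10⁴/well in spheroid-forming plates and grown 72 h to form spheroids. Half the medium was then replaced with drug in growth medium for 48 h at 37 °C, 5% CO2. Resazurin (0.05%) was added for 4 h, and fluorescence was read at ex 560/580, em 590/610 nm to give percent viability.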

[9] = test system: EGFR; assay: Immunohistochemical staining of PDX tumor sections; assay type: in vivo, human; conditions: PDX tumor tissue of treated mice
In short: as §2

[10] = Acute toxicity: liver enzymes activity; assay type: in vivo, mice; conditions: serum
In short: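 Blood was drawn 24 h after one IV dose of 30 mg/kg gemcitabine equivalent; controls were untreated. Serum was spun at 3500 rpm for 6 min, serially diluted, and run in triplicate in kit enzyme/substrate mixes at 37 °C. AST: glutamate standard, 450 nm. ALT: pyruvate standard, 595 nm. Activity = product formed × dilution / (reaction time × sample volume).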

[11] = 24 h after 30 mg/kg Gem equivalent iv, mean ± SD, n = 3

Nc1ccn([C@@H]2O[C@H](CO)[C@@H](O)C2(F)F)c(=O)n1 [GemHCl, Gemcitabine Hydrochloride]
IC50 [1]: 75.5 ± 1.9 µM | IC50 ([2]; Homo sapiens, 48 h, read-out: IC50 μM (3D PPCL-46 culture)): 95.2 ± 1.4 µM | PPCL-46 spheroidal integrity after treatment ([2]; varying concentrations, images of spheroids): smaller surface spheroidal area with less non-spheroidal shapes | histopathological examination of kidney and liver compared to control [3]: no significant morphological changes | IC50 [4]: 45.7 ± 1.4 µM | VEGF receptor expression (IHC score) [5]: IHC 3+ | AUC (0-t) [6]: 28200 ± 4300 ng·h/mL | Vss (volume of distribution at steady state) [6]: 21.7 ± 3.6 μg/(μg/mL) | HER2 expression (IHC score) [7]: IHC 2+ | IC50 [8]: 55.8 ± 1.2 µM | EGFR expression (IHC score) [9]: IHC 1+ | AST level compared with control group ([10]; 30 mg/kg Gem equivalent): no statistically significant elevation | ALT [10, 11]: 232 ± 28 mUnits/mL | AST [10, 11]: 85 ± 9 mUnits/mL
